Source: ChEMBL document CHEMBL1131446, “New 1,4-dihydropyridines conjugated to furoxanyl moieties, endowed with both nitric oxide-like and calcium channel antagonist vasodilator activities” (J Med Chem, 1998)

What was measured:
[1] = target: T1, Voltage-dependent L-type calcium channel subunit alpha-1D (Rattus norvegicus, UniProt P27732); assay: Binding affinity for L-type [Ca2+] channels was measured through displacement of [3H]nitrendipine on rat cortex homogenates.; format: tissue-based
Rattus norvegicus [2] = species on record: Rattus norvegicus; assay: […]; format: functional
How it was run: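 Nitrite formation measured as an index of NO release. Compound incubated in pH 7.4 buffer with a 50-fold molar excess of L-cysteine at 37 °C. After 1 h, nitrite was detected by the Griess reaction. Values are expressed as % NO₂⁻ (mol/mol).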

Rattus norvegicus [3] = species on record: Rattus norvegicus; assay: Vasodilator activity was measured on rat aorta in the presence of methylene blue (MB).
Rattus norvegicus [4] = species on record: Rattus norvegicus; assay: Vasodilator activity was measured on rat aorta.
[5] = target: T1, Voltage-dependent L-type calcium channel subunit alpha-1D; assay: Inhibitory concentration for L-type [Ca2+] channels was measured through displacement of [3H]nitrendipine on rat cortex homogenates.; format: tissue-based

T1 sequence (P27732 whole entry): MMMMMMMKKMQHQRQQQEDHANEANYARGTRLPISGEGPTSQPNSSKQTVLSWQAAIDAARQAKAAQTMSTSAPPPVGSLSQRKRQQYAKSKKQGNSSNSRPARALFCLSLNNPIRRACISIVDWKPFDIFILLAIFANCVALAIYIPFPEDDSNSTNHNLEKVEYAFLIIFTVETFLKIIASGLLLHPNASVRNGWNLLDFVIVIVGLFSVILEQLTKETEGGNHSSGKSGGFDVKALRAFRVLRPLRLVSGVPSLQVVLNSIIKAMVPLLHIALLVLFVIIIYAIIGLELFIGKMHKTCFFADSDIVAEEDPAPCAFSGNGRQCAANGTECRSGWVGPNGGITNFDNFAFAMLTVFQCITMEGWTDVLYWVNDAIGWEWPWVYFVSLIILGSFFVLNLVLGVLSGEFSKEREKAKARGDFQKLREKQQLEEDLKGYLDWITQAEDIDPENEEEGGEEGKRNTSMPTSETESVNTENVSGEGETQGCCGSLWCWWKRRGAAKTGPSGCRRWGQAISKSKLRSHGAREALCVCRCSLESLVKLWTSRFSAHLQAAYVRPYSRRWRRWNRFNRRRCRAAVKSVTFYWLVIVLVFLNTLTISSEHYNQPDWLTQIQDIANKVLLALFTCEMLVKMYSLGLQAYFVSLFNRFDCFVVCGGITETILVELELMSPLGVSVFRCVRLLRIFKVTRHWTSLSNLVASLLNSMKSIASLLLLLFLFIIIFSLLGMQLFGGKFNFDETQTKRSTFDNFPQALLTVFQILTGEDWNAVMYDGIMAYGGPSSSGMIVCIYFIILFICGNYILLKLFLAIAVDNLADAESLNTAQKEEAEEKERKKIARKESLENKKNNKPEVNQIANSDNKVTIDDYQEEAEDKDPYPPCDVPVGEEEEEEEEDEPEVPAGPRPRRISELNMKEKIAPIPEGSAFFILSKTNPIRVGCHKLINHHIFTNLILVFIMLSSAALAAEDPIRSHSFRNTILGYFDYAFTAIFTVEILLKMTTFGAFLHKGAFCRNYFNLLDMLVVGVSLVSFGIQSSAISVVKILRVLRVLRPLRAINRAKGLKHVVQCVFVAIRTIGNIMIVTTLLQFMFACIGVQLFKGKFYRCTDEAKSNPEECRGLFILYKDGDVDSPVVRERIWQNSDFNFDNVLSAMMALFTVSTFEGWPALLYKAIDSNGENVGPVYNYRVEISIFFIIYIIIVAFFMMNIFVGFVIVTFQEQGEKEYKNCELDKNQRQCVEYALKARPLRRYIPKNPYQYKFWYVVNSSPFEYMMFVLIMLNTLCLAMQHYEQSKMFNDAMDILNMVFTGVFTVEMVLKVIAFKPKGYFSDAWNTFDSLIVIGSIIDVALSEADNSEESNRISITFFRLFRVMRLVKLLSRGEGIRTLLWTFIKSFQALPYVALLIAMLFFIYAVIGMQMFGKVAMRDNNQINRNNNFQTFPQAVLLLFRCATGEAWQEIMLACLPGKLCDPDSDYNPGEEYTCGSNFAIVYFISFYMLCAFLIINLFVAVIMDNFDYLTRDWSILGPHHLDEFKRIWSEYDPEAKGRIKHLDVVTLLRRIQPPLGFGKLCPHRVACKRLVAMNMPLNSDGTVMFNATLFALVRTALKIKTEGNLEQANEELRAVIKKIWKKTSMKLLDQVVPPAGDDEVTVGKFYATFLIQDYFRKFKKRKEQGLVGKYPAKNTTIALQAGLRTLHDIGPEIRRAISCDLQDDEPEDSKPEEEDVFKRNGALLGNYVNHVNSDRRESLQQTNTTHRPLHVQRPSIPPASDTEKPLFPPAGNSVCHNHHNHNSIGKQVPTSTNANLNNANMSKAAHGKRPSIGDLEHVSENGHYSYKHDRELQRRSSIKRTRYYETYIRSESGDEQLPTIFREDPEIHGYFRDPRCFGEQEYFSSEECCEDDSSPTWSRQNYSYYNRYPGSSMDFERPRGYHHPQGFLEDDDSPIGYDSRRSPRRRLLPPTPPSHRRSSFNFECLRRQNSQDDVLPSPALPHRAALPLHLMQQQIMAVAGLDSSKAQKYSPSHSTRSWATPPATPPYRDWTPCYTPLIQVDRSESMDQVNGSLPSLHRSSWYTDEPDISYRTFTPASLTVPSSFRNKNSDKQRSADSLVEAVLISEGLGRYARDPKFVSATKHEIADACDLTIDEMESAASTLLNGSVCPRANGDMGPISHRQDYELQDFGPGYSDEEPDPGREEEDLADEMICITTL

Ki [1]	EC50 iGC (Rattus norvegicus [3])	EC50 (Rattus norvegicus [4])	IC50 [5]	SMILES	Nitric oxide (Rattus norvegicus [2])
21 nM	22 nM	4.4 nM	27 nM	COC(=O)C1=C(C)N=C(C)/C(=C(/O)OC)C1c1ccccc1OCc1no[n+]([O-])c1C#N (centres undefined)	40.8%
280 nM	400 nM	400 nM	610 nM	COC(=O)C1=C(C)N=C(C)/C(=C(/O)OC)C1c1cccc(OCc2c(C)no[n+]2[O-])c1 (centres undefined)	<0.5%
400 nM	910 nM	970 nM	880 nM	COC(=O)C1=C(C)N=C(C)/C(=C(/O)OC)C1c1ccccc1OCc1nonc1C(N)=O (centres undefined)	–
670 nM	940 nM	550 nM	1500 nM	COC(=O)C1=C(C)N=C(C)/C(=C(/O)OC)C1c1ccccc1OCc1no[n+]([O-])c1C(N)=O (centres undefined)	13%
27 nM	46 nM	41 nM	59 nM	COC(=O)C1=C(C)N=C(C)/C(=C(/O)OC)C1c1ccccc1OCc1nonc1C (centres undefined)	–
18 nM	46 nM	43 nM	40 nM	COC(=O)C1=C(C)N=C(C)/C(=C(/O)OC)C1c1ccccc1OCc1no[n+]([O-])c1C (centres undefined)	0.9%
270 nM	300 nM	310 nM	590 nM	COC(=O)C1=C(C)N=C(C)/C(=C(/O)OC)C1c1cccc(OCc2nonc2C#N)c1 (centres undefined)	–
220 nM	–	11 nM	500 nM	COC(=O)C1=C(C)N=C(C)/C(=C(/O)OC)C1c1cccc(OCc2c(C#N)no[n+]2[O-])c1 (centres undefined)	31.5%
440 nM	750 nM	750 nM	970 nM	COC(=O)C1=C(C)N=C(C)/C(=C(/O)OC)C1c1cccc(OCCO[N+](=O)[O-])c1 (centres undefined)	<0.5%
4.7 nM	6.6 nM	6.6 nM	10 nM	COC(=O)C1=C(C)N=C(C)/C(=C(/O)OC)C1c1ccccc1OCc1nonc1C#N (centres undefined)	–
320 nM	620 nM	640 nM	720 nM	COC(=O)C1=C(C)N=C(C)/C(=C(/O)OC)C1c1cccc(OCc2nonc2C)c1 (centres undefined)	–
2300 nM	3300 nM	3500 nM	5100 nM	COC(=O)C1=C(C)N=C(C)/C(=C(/O)OC)C1c1cccc(OCc2nonc2C(N)=O)c1 (centres undefined)	–
230 nM	–	3.3 nM	500 nM	COC(=O)C1=C(C)N=C(C)/C(=C(/O)OC)C1c1cccc(OCc2no[n+]([O-])c2C#N)c1 (centres undefined)	43.8%
350 nM	640 nM	560 nM	780 nM	COC(=O)C1=C(C)N=C(C)/C(=C(/O)OC)C1c1ccccc1OCc1c(C(N)=O)no[n+]1[O-] (centres undefined)	12.3%
920 nM	1500 nM	710 nM	2000 nM	COC(=O)C1=C(C)N=C(C)/C(=C(/O)OC)C1c1cccc(OCc2no[n+]([O-])c2C(N)=O)c1 (centres undefined)	6%
1600 nM	3700 nM	1200 nM	3600 nM	COC(=O)C1=C(C)N=C(C)/C(=C(/O)OC)C1c1cccc(OCc2c(C(N)=O)no[n+]2[O-])c1 (centres undefined)	7.6%
32 nM	76 nM	78 nM	72 nM	COC(=O)C1=C(C)N=C(C)/C(=C(/O)OC)C1c1ccccc1OCc1c(C)no[n+]1[O-] (centres undefined)	1.8%
370 nM	540 nM	500 nM	820 nM	COC(=O)C1=C(C)N=C(C)/C(=C(/O)OC)C1c1cccc(OCc2no[n+]([O-])c2C)c1 (centres undefined)	<0.5%
38 nM	54 nM	56 nM	85 nM	COC(=O)C1=C(C)N=C(C)/C(=C(/O)OC)C1c1ccccc1OCCO[N+](=O)[O-] (centres undefined)	<0.5%
30 nM	50 nM	9.4 nM	67 nM	COC(=O)C1=C(C)N=C(C)/C(=C(/O)OC)C1c1ccccc1OCc1c(C#N)no[n+]1[O-] (centres undefined)	24%

SMILES	Ki [1]	EC50 iGC (Rattus norvegicus [3])	EC50 (Rattus norvegicus [4])	IC50 [5]	Nitric oxide (Rattus norvegicus [2])
COC(=O)C1=C(C)NC(C)=C(C(=O)OC)C1c1ccccc1[N+](=O)[O-] [NIFEDIPINE]	–	3.4 nM	3.2 nM	–	–
